This note sets out measurements from ChEMBL document CHEMBL1208682, “New quinoline derivatives: synthesis and investigation of antibacterial and antituberculosis properties” (2010).

In general, MIC refers to the lowest concentration that inhibits growth of the organism. Lower therefore signals inhibition by little substance.

Holding throughout (assay type): functional
In experiment [1] the test system is Staphylococcus aureus. The experiment in a line: Antibacterial activity against Staphylococcus aureus ATCC 25923 after 3 to 4 days by serial plate dilution method. The conditions noted are these: for MIC: Staphylococcus aureus, ATCC 25923.
Experiment [2] relates to Escherichia coli. The experiment in a line: Antibacterial activity against Escherichia coli ATCC 25922 after 3 to 4 days by serial plate dilution method. The conditions noted are these: for MIC: Escherichia coli, ATCC 25922.
For experiment [3], the system named is Pseudomonas aeruginosa. The experiment in a line: Antibacterial activity against Pseudomonas aeruginosa ATCC 27853 after 3 to 4 days by serial plate dilution method. Particulars: for MIC: Pseudomonas aeruginosa, ATCC 27853.
Experiment [4] relates to Klebsiella pneumoniae. The experiment in a line: Antibacterial activity against recultured Klebsiella pneumoniae after 3 to 4 days by serial plate dilution method. Particulars: for MIC: Klebsiella pneumoniae.
Experiment [5] concerns Mycobacterium tuberculosis. The experiment can be described thus: Antituberculosis activity against Mycobacterium tuberculosis H37Rv ATCC 27294 after 7 days using resazurin dye by broth microdilution assay. The conditions noted are these: H37Rv ATCC 27294, 168 h. In outline: (§1)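 M. tuberculosis H37Rv grown in Middlebrook 7H9 with 10% OADC and 0.5% glycerol, adjusted to McFarland 1.0. Compounds were dissolved in DMF as stocks and tested at final levels of 1.56, 3.12, 6.25, 12.5, 25 and 50 in 96-well REMA. Controls were DMF-only, growth, rifampicin and isoniazid. After 7 days at 37 °C, 0.01% resazurin was added for 24 h and the colour change read.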
(Alamar Blue is a resazurin reagent that responds to reducing activity.)

Experiment [6] deals with Mycobacterium tuberculosis. The experiment in a line: Antituberculosis activity against Mycobacterium tuberculosis at MIC concentration after 7 days using resazurin dye by broth microdilution assay. In a few lines:
as §1

Experiment [7] deals with Mycobacterium tuberculosis. The experiment can be described thus: Antituberculosis activity against Mycobacterium tuberculosis. In a few lines: as §1

Values after ≈ are worked out from the molar mass of the structure shown.

Consider `Cn1cc(Cl)c(/C=N/Nc2cc(C(F)(F)F)nc3c(C(F)(F)F)cccc23)n1`, for which the “diameter of the inhibition zone (DIZ)” value in experiment [1] was 22 mm; in experiment [2], 24 mm; in experiment [3] it was 28 mm; in experiment [4], 18 mm. The MIC in experiment [1] amounted to 6.25 µg/mL (≈ 14.8 µM); in experiment [2], 6.25 µg/mL (≈ 14.8 µM); in experiment [3] it was 6.25 µg/mL (≈ 14.8 µM); in experiment [4], 6.25 µg/mL (≈ 14.8 µM); in experiment [5], 6.25 µM (≈ 2.64 µg/mL). Further, in experiment [6], the “inhibition (INH)” value is given as 95%.
In the case of `COc1ccc(/C=N/Nc2cc(C(F)(F)F)nc3c(C(F)(F)F)cccc23)c(F)c1`, the “diameter of the inhibition zone (DIZ)” value was found to be 23 mm in experiment [1], 25 mm in experiment [2], 24 mm in experiment [3] and 22 mm in experiment [4]. Further, the MIC in experiment [1] was determined as 6.25 µg/mL (≈ 14.5 µM); in experiment [2], 6.25 µg/mL (≈ 14.5 µM); in experiment [3], 6.25 µg/mL (≈ 14.5 µM); in experiment [4], 6.25 µg/mL (≈ 14.5 µM); in experiment [5], 6.25 µM (≈ 2.7 µg/mL). For the same compound, the “inhibition (INH)” value in experiment [6] was 95%.
Take `Cc1nc[nH]c1/C=N/Nc1cc(C(F)(F)F)nc2c(C(F)(F)F)cccc12`: the “diameter of the inhibition zone (DIZ)” value in experiment [1] amounted to 24 mm; in experiment [2], 26 mm; in experiment [3], 25 mm; in experiment [4] it was 22 mm. Also, the MIC in experiment [1] came out at 6.25 µg/mL (≈ 16.1 µM); in experiment [2] it was 6.25 µg/mL (≈ 16.1 µM); in experiment [3], 6.25 µg/mL (≈ 16.1 µM); in experiment [4], 6.25 µg/mL (≈ 16.1 µM); in experiment [5], 3.12 µM (≈ 1.21 µg/mL). The “inhibition (INH)” value in experiment [6] is 99%.
Take `FC(F)(F)c1cc(N/N=C/C2CCCCC2)c2cccc(C(F)(F)F)c2n1`: the “diameter of the inhibition zone (DIZ)” value is 24 mm in experiment [1], 25 mm in experiment [2], 23 mm in experiment [3] and 19 mm in experiment [4]. Further, the MIC in experiment [1] came to 6.25 µg/mL (≈ 16.1 µM); in experiment [2], 6.25 µg/mL (≈ 16.1 µM); in experiment [3] it was 6.25 µg/mL (≈ 16.1 µM); in experiment [4] it was 6.25 µg/mL (≈ 16.1 µM); in experiment [5] it was 6.25 µM (≈ 2.43 µg/mL). For the same compound, in experiment [6], the “inhibition (INH)” value was found to be 95%.
For the compound `FC(F)(F)c1cc(N/N=C/c2c[nH]cn2)c2cccc(C(F)(F)F)c2n1`, the “diameter of the inhibition zone (DIZ)” value in experiment [1] came to 24 mm; in experiment [2], 25 mm; in experiment [3], 23 mm; in experiment [4], 18 mm. In addition, the minimal inhibitory concentration (MIC) in experiment [1] turned out to be 6.25 µg/mL (≈ 16.7 µM); in experiment [2], 6.25 µg/mL (≈ 16.7 µM); in experiment [3], 6.25 µg/mL (≈ 16.7 µM); in experiment [4] it was 6.25 µg/mL (≈ 16.7 µM); in experiment [5] it was 3.12 µM (≈ 1.16 µg/mL). In experiment [6], the “inhibition (INH)” value turned out to be 99%.
Consider `FC(F)(F)c1cc(N/N=C/c2ccc3nonc3c2)c2cccc(C(F)(F)F)c2n1`, for which the “diameter of the inhibition zone (DIZ)” value in experiment [1] stood at 18 mm; in experiment [2], 22 mm; in experiment [3], 24 mm; in experiment [4] it was 20 mm. Besides, the MIC is 6.25 µg/mL (≈ 14.7 µM) in experiment [1]; 6.25 µg/mL (≈ 14.7 µM) in experiment [2]; 6.25 µg/mL (≈ 14.7 µM) in experiment [3]; 6.25 µg/mL (≈ 14.7 µM) in experiment [4]; 12.5 µM (≈ 5.32 µg/mL) in experiment [5]. In addition, in experiment [6], the “inhibition (INH)” value is given as below 90%.
Take `Cc1cc(C)cc(NC(=O)NNc2cc(C(F)(F)F)nc3c(C(F)(F)F)cccc23)c1`: the “diameter of the inhibition zone (DIZ)” value in experiment [1] turned out to be 23 mm; in experiment [2], 20 mm; in experiment [3] it was 24 mm; in experiment [4], 22 mm. Further, the MIC in experiment [1] stood at 6.25 µg/mL (≈ 14.1 µM); in experiment [2], 6.25 µg/mL (≈ 14.1 µM); in experiment [3] it was 6.25 µg/mL (≈ 14.1 µM); in experiment [4] it was 6.25 µg/mL (≈ 14.1 µM); in experiment [5], 6.25 µM (≈ 2.76 µg/mL). The “inhibition (INH)” value in experiment [6] is 95%.
Turning to `Cn1cccc1/C=N/Nc1cc(C(F)(F)F)nc2c(C(F)(F)F)cccc12`, the “diameter of the inhibition zone (DIZ)” value in experiment [1] came out at 22 mm; in experiment [2] it was 20 mm; in experiment [3], 24 mm; in experiment [4] it was 21 mm. Moreover, the MIC in experiment [1] is 6.25 µg/mL (≈ 16.2 µM); in experiment [2], 6.25 µg/mL (≈ 16.2 µM); in experiment [3], 6.25 µg/mL (≈ 16.2 µM); in experiment [4], 6.25 µg/mL (≈ 16.2 µM); in experiment [5], 12.5 µM (≈ 4.83 µg/mL). In experiment [6], the “inhibition (INH)” value was below 90%.
The compound `OC(c1cc(C(F)(F)F)nc2c(C(F)(F)F)cccc12)C1CCCCN1` (stereo unspecified) [MEFLOQUINE] showed an MIC in experiment [7] of 25 µg/mL (≈ 66.1 µM).
Turning to `FC(F)C(F)(F)Oc1cccc(/C=N/Nc2cc(C(F)(F)F)nc3c(C(F)(F)F)cccc23)c1`, the “diameter of the inhibition zone (DIZ)” value in experiment [1] stood at 22 mm; in experiment [2], 21 mm; in experiment [3], 26 mm; in experiment [4], 18 mm. Also, the minimal inhibitory concentration (MIC) in experiment [1] came to 6.25 µg/mL (≈ 12.5 µM); in experiment [2], 6.25 µg/mL (≈ 12.5 µM); in experiment [3], 6.25 µg/mL (≈ 12.5 µM); in experiment [4], 6.25 µg/mL (≈ 12.5 µM); in experiment [5] it was 12.5 µM (≈ 6.24 µg/mL). Moreover, in experiment [6], the “inhibition (INH)” value is recorded as below 90%.
Regarding `Cn1nnc2cc(/C=N/Nc3cc(C(F)(F)F)nc4c(C(F)(F)F)cccc34)ccc21`, the “diameter of the inhibition zone (DIZ)” value in experiment [1] is 22 mm; in experiment [2], 20 mm; in experiment [3] it was 24 mm; in experiment [4] it was 21 mm. In addition, the MIC in experiment [1] is 6.25 µg/mL (≈ 14.3 µM); in experiment [2], 6.25 µg/mL (≈ 14.3 µM); in experiment [3], 6.25 µg/mL (≈ 14.3 µM); in experiment [4], 6.25 µg/mL (≈ 14.3 µM); in experiment [5], 12.5 µM (≈ 5.48 µg/mL). Further, the “inhibition (INH)” value in experiment [6] is below 90%.
In the case of `COc1ccc(/C=N/Nc2cc(C(F)(F)F)nc3c(C(F)(F)F)cccc23)cc1O`, the “diameter of the inhibition zone (DIZ)” value is recorded as 14 mm in experiment [1], 13 mm in experiment [2], 15 mm in experiment [3] and 12 mm in experiment [4]. The minimal inhibitory concentration (MIC) in experiment [1] was 12.5 µg/mL (≈ 29.1 µM); in experiment [2], 12.5 µg/mL (≈ 29.1 µM); in experiment [3], 12.5 µg/mL (≈ 29.1 µM); in experiment [4], 12.5 µg/mL (≈ 29.1 µM); in experiment [5] it was 12.5 µM (≈ 5.37 µg/mL). Further, the “inhibition (INH)” value in experiment [6] is reported as below 90%.
Regarding `FC(F)(F)Oc1cccc(/C=N/Nc2cc(C(F)(F)F)nc3c(C(F)(F)F)cccc23)c1`, the “diameter of the inhibition zone (DIZ)” value in experiment [1] was 21 mm; in experiment [2], 24 mm; in experiment [3], 26 mm; in experiment [4] it was 20 mm. Moreover, the minimum inhibitory concentration (MIC) turned out to be 6.25 µg/mL (≈ 13.4 µM) in experiment [1]; 6.25 µg/mL (≈ 13.4 µM) in experiment [2]; 6.25 µg/mL (≈ 13.4 µM) in experiment [3]; 6.25 µg/mL (≈ 13.4 µM) in experiment [4]; 12.5 µM (≈ 5.84 µg/mL) in experiment [5]. In addition, in experiment [6], the “inhibition (INH)” value is recorded as below 90%.
Turning to `Cc1cccc2c(/C=N/Nc3cc(C(F)(F)F)nc4c(C(F)(F)F)cccc34)c[nH]c12`, the “diameter of the inhibition zone (DIZ)” value in experiment [1] was found to be 24 mm; in experiment [2], 27 mm; in experiment [3], 24 mm; in experiment [4], 19 mm. The MIC in experiment [1] came out at 6.25 µg/mL (≈ 14.3 µM); in experiment [2], 6.25 µg/mL (≈ 14.3 µM); in experiment [3] it was 6.25 µg/mL (≈ 14.3 µM); in experiment [4] it was 6.25 µg/mL (≈ 14.3 µM); in experiment [5] it was 6.25 µM (≈ 2.73 µg/mL). Besides, in experiment [6], the “inhibition (INH)” value stood at 95%.
For the compound `O=C(NNc1cc(C(F)(F)F)nc2c(C(F)(F)F)cccc12)Nc1ccc(F)cc1`, the “diameter of the inhibition zone (DIZ)” value in experiment [1] is listed as 10 mm; in experiment [2], 10 mm; in experiment [3], 14 mm; in experiment [4] it was below 10 mm. For the same compound, the MIC in experiment [1] is 12.5 µg/mL (≈ 28.9 µM); in experiment [2] it was 12.5 µg/mL (≈ 28.9 µM); in experiment [3] it was 12.5 µg/mL (≈ 28.9 µM); in experiment [4] it was 50 µg/mL (≈ 116 µM); in experiment [5], 12.5 µM (≈ 5.4 µg/mL). Also, the “inhibition (INH)” value in experiment [6] is below 90%.
